Experimental data as given in ChEMBL document CHEMBL1687818, “Mechanistic studies of the inactivation of TEM-1 and P99 by NXL104, a novel non-beta-lactam beta-lactamase inhibitor” (Antimicrob Agents Chemother, 2010).

What was measured:
Beta-lactamase [1] = biological target: T1, Beta-lactamase (Enterobacter cloacae, UniProt P05364); test: Inhibition of Enterobacter cloacae beta-lactamase P99 after 5 seconds incubation with nitrocefin substrate by spectrophotometry
[2] = Inhibition of beta-lactamase CTX-M-15 assessed as nitrocefin hydrolysis after 5 mins enzyme-compound preincubation
[3] = Inhibition of beta-lactamase TEM- 1 assessed as nitrocefin hydrolysis after 5 mins enzyme-compound preincubation
Method in brief: (§1)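 Enzyme and inhibitor were preincubated 5 min at 37°C. The inhibitor was tested at 11 concentrations from 1 nM to 100 µM. Final enzyme concentrations were TEM-1 0.25 nM, CTX-M-15 0.35 nM, KPC-2 3 nM and SHV-4 6 nM. Nitrocefin was at 100 µM. Initial rates were read at 485 nm over the first minute. Each value is the mean of at least two independent experiments.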

[4] = Inhibition of beta-lactamase SHV-4 assessed as nitrocefin hydrolysis after 5 mins enzyme-compound preincubation; method in brief: as §1
[5] = Inhibition of beta-lactamase KPC-2 assessed as nitrocefin hydrolysis after 5 mins enzyme-compound preincubation; method in brief: as §1
Beta-lactamase [6] = biological target: T1, Beta-lactamase; test: Inhibition of Enterobacter cloacae beta-lactamase P99 assessed as nitrocefin hydrolysis after 5 mins enzyme-compound preincubation
[7] = Inhibition of beta-lactamase TEM-1 after 5 seconds incubation with nitrocefin substrate by spectrophotometry
Method in brief: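 Direct competition with reporter substrate at 37°C: inhibitor concentrations were premixed with 100 µM nitrocefin, and the reaction was started with 0.25 nM purified TEM-1. Nitrocefin hydrolysis was followed spectrophotometrically at 485 nm. Initial velocity over the first 5 s was compared with the no-inhibitor control, and KI was derived by equation 2. Means of at least two independent experiments.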

T1 sequence (P05364 whole entry): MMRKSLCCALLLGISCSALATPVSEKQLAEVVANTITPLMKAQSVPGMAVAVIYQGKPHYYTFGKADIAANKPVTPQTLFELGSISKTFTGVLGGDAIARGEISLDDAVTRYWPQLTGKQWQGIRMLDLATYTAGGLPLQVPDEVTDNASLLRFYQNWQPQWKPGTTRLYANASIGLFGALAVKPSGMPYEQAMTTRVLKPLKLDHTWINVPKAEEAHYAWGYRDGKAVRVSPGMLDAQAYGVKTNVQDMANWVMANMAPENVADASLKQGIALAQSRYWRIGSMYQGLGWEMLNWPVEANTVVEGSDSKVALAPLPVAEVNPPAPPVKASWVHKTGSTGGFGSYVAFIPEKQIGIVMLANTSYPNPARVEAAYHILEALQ

Ki (Beta-lactamase [1]) [nM] | IC50 (Beta-lactamase [6]) [nM] | Ki [7] [nM] | Compound | IC50 [2] [nM] | IC50 [3] [nM] | IC50 [4] [nM] | IC50 [5] [nM]
7700 | 100 | 260 | NC(=O)[C@@H]1CC[C@@H]2CN1C(=O)N2OS(=O)(=O)O (relative stereo) [AVIBACTAM] | 5 | 8 | 3 | 170
 |  | 800 | O=C(O)[C@H]1/C(=C/CO)O[C@@H]2CC(=O)N21 [CLAVULANIC ACID] |  | 58 | 4 | > 100000
 |  |  | CC1(C)[C@H](C(=O)O)N2C(=O)C[C@H]2S1(=O)=O [SULBACTAM] | 230 | 1560 | 260 | 57000

Compound | Ki (Beta-lactamase [1]) [nM] | IC50 (Beta-lactamase [6]) [nM] | Ki [7] [nM] | IC50 [2] [nM] | IC50 [3] [nM] | IC50 [4] [nM] | IC50 [5] [nM]
C[C@]1(Cn2ccnn2)[C@H](C(=O)O)N2C(=O)C[C@H]2S1(=O)=O [TAZOBACTAM] |  |  | 30 | 6 | 32 | 55 | 50000
